Screens: PubChem BioAssay, several laboratories
PP5 primary – PP5 (human) phosphatase inhibition; P53041; purified PP5c, OMFP substrate fluorescence; inhibition, % at 6.7 µM; 320,000 tested, 0.18% active;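 active = inhibition above the campaign's mean inhibition across all tested compounds plus 3 SD, cut at about 9.5% in these data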;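 note: 0% = DMSO only and 100% = 100 µM cantharidin control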
STEP block – STEP (human) phosphatase inhibition | P54829 | 360,000 tested, 0.25% active | recombinant STEP, OMFP fluorogenic substrate, fluorescence | inhibition, % at 20 µM;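 active = inhibition at 20 µM, scaled per plate between control wells, above about 37%, limit read from the data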;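 note: 0% = DMSO with enzyme and substrate and 100% = substrate only without enzyme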
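Assay system: isolated STEP enzyme / Timing: 20 min at room temperature, dark / Doses: 20 µM, 1% DMSO / Technique: fluorescence intensity, excitation 480 nm, emission 540 nm / Reagent: fluorogenic phosphatase substrate OMFP at 25 µM final / Measure: percent inhibition scaled to no-enzyme and uninhibited-enzyme controls, plate-pattern corrected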
Scp1 inh – inhibitors of human Scp-1 phosphatase | AID 493091 | Recombinant Scp1, phosphopeptide, malachite green phosphate absorbance | Q9GZU7 | 340,000 tested, 0.88% active | inhibition, % at 20 µM;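 active = inhibition above about 50% at 20 µM, limit read from the data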;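 note: plate controls were DMSO wells with enzyme for no effect and wells lacking enzyme for full effect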
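System: truncated SCP-1 phosphatase (76-261aa); medium: Tris acetate buffer pH 5.5 with MgCl2 and Tween-20; incubation: 45 min room-temperature reaction, 5 min colour, 30 min stabiliser; compound: single 20 µM dose, 1% DMSO; reagent: Phosphorylated 17-residue peptide substrate; read-out: % inhibition at 20 µM; technique: colorimetric free-phosphate detection, absorbance 630 nm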
LMPTP inh – blocks human LMPTP phosphatase; 360,000 tested, 0.22% active; recombinant LMPTP-A, OMFP fluorogenic substrate, fluorescence intensity; inhibition, % at 20 µM; P24666;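 active = compounds that cut the enzyme signal by at least half of the control window in the single-dose screen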;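 note: plate controls were DMSO wells with enzyme plus substrate for no effect and substrate without enzyme for full effect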
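Test system: LMPTP-A phosphatase enzyme. Amount: LMPTP-A at 0.625 nM final in the reaction. Reagent: OMFP substrate, 400 µM final. Times: 50 min at room temperature. Signal: endpoint fluorescence intensity from OMFP dephosphorylation. Read-out basis: % inhibition. Benchmarks: no-enzyme and uninhibited controls.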
PP1 inh – blocks human PP1-alpha phosphatase, a PP5 counter-screen; AID 2235; 320,000 tested, 0.9% active; P62136; purified PP1alpha, OMFP fluorescence; inhibition, % at 6.7 µM;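 active = inhibition above the mean inhibition of all tested compounds plus 3 SD, computed separately for each screening campaign, cut at about 15% in these data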
Target sequence (P62136 whole entry, looked up): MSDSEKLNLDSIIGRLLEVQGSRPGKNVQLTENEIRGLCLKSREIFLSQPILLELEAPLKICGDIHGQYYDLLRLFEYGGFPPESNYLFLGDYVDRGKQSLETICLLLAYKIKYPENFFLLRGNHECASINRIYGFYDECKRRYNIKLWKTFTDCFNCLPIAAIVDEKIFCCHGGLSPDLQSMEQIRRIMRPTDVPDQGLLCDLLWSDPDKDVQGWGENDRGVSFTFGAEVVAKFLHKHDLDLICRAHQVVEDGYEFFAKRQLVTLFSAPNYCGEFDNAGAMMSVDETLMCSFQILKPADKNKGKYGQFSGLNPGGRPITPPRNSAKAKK
PP1 confirm – confirmation of human PP1 phosphatase inhibitors; shares compounds with PP1 inh; purified PP1alpha, OMFP substrate fluorescence; inhibition, % at 6.7 µM; 1,900 tested, 52% active; AID 2358;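 active = mean PP1 inhibition above a set limit taken from the earlier primary screen, cut at about 15% in these data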
PP5 inh counter – inhibits human PP5 phosphatase in PP1 counter-screen; shares compounds with PP1 inh; purified PP5c, OMFP fluorescence; inhibition, % at 6.7 µM; 1,900 tested, 4% active;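 active = mean PP5 inhibition over triplicate wells above about 9.5% taken from the earlier PP1 screen, limit read from the data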
* marks the source's active call; other numbers are inactive results; . = not tested or not shown. A selection: hits, their analogues and other compounds. The true share with any hit is near 1.9%.

SMILES	PP5 primary	STEP block	Scp1 inh	LMPTP inh	PP1 inh	PP1 confirm	PP5 inh counter
C=CCn1c(SCC(=O)Nc2ccc(C(=O)O)cc2)nc2sc(C)c(C)c2c1=O	1	12	-10	0	-1	.	.
CCOc1ccc(CN2CCN(Cc3[nH]c4ccc(OC)cc4c3C)CC2CCO)cc1 (stereo not drawn)	1	-1	-1	1	1	.	.
CCOC(=O)C1=C(O)C(=O)N(c2ccc(S(N)(=O)=O)cc2)C1c1ccc(Br)cc1 (stereo not drawn)	2	0	-3	-2	21*	7	-7
COc1ccc(OC)c(CNC(=O)C2CCN(C(=O)N(C)C)CC2)c1	-2	4	2	-1	-2	.	.
CC(C)CSc1ncnc2c1oc1nc3c(cc12)COC(C)(C)C3	3	1	-4	0	2	.	.
O=C(c1ccccc1)N1CCN(C(=O)c2nn3c(C(F)(F)F)cc(-c4ccco4)nc3c2Br)CC1	-2	0	-4	1	19*	-3	-3
Cc1cc2ccccn2c1C(C[N+](=O)[O-])c1ccc(N(C)C)cc1 (stereo not drawn)	3	-3	-5	4	20*	4	9.8*
COc1cc(-n2c(=O)c3ccccc3n(CC(=O)c3ccccc3)c2=O)cc(OC)c1OC	0	4	-9	0	0	.	.
Oc1c(C(c2ccccc2Cl)N2CCCC2)ccc2cccnc12 (stereo not drawn)	-1	3	-8	2	21*	11	0
Cc1cccnc1NC(=O)C1CC(=O)N(c2ccc3c(c2)OCCO3)C1 (stereo not drawn)	0	-2	-2	-3	-1	.	.
O=C1Nc2ccccc2/C1=C/c1cnc(-c2ccccc2)[nH]1	2	-5	-3	18	35*	35*	-1
CCOc1ccccc1NC(=O)CSc1nc2nc(-c3cccs3)cc(C(F)(F)F)c2c(=O)[nH]1	2	3	2	4	21*	15	2
COCCCNC(=O)C[C@@H]1C[C@@]2(C(=O)OC)CC(C)(C)CC=C2N(CCc2ccc(OC)c(OC)c2)C1=O	.	.	.	-1	.	.	.
Cc1cc(C)n(-c2nc(Nc3ccccc3C)nc(-n3nc(C)cc3C)n2)n1	4	.	.	.	36*	38*	-2
Cc1ccc(C(=O)N[C@H](C(=O)OCc2cc(=O)n3c(n2)sc2ccccc23)C(C)C)cc1	0	6	46	6	1	.	.
COc1cccc(N=Nc2c(N)[nH]n3c(=O)cc(-c4ccccc4)nc23)c1	3	8	-9	8	0	.	.
Cc1cccc(NC(=O)Cn2nnc(C(=O)Nc3ccc(F)c(Cl)c3)c2N)c1	-6	-2	-9	5	19*	-1	-4
COC(=O)c1ccc(COc2ccc3c(c2)CCC3)o1	-1	3	-14	0	-4	.	.
O=[N+]([O-])c1ccc(N2CCCCC2)c(Cl)c1N1CCCCC1	1	0	-6	2	47*	-2	-3
O=C(NC1CCCC1)c1ccc2nc(-c3ccco3)c(-c3ccco3)nc2c1	-2	11	79*	56*	19*	3	2
Cc1ccc(S(=O)(=O)Nc2ccc(S(=O)(=O)N3CCOCC3)cc2)cc1	3	2	-6	0	-4	.	.
CN1CCN(S(=O)(=O)c2ccc(NC(=O)Cc3cccs3)cc2)CC1	1	2	-4	0	-2	.	.
COc1cc2ccccc2cc1C(=O)Nc1ccc(C)cc1	3	0	-9	3	4	.	.
CCn1c(CC(=O)Nc2ccccc2F)nnc1SCC(=O)NC1CCCC1	1	0	1	-1	4	.	.
Cn1cccc1-c1cc(C(=O)N/N=C/c2cc(Br)ccc2O)[nH]n1	1	0	-7	7	21*	22*	-4
CC1(c2ccccc2)CC(C)(C)N2C(=O)C(=O)c3cccc1c32 (stereo not drawn)	0	-3	0	0	24*	18*	-2
